Consider eleven compounds from ChEMBL document CHEMBL2062509, “Synthesis of benzo-annulated tryptanthrins and their biological properties” (Bioorg Med Chem, 2012).

pIC50: −log10 of the molar value. ≈ marks a conversion by molar mass, not a printed value.

The test system of one test is DU-145. Kind of test: Cytotoxicity against human DU145 cells after 72 hrs by MTT assay. The test is classed as functional, cell-based. To be noted: DU-145, 72 h.
Test [1] addresses DNA topoisomerase 2-alpha (Homo sapiens) (UniProt P11388). Kind of test: Inhibition of human DNA topoisomerase 2alpha-mediated relaxation of supercoiled pBR322 DNA at 100 uM after 30 mins by agarose gel electrophoretic analysis. The essentials:
(§1)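 Human topo IIα (0.2 units) and 100 ng supercoiled pBR322, 30 min at 37 °C with or without compound in 10 mM Tris-HCl pH 7.9, 50 mM NaCl, 5 mM MgCl2, 1 mM EDTA, 1 mM ATP, 15 µg/mL BSA. Quenched with 7 mM EDTA. Resolved on 1% agarose in TAE (25 V, 4 h), ethidium-stained, supercoiled DNA quantified under UV.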

Another test concerns T47D. The test is described as follows: Cytotoxicity against human T47D cells after 72 hrs by MTT assay. The test is classed as functional, cell-based.
The species entered for test [2] is Bos taurus. The test is described as follows: Inhibition of calf thymus DNA topoisomerase 1-mediated relaxation of supercoiled pBR322 DNA at 20 uM after 30 mins by agarose gel electrophoresis analysis.
A further test has as its system HEK293. Kind of test: Cytotoxicity against human HEK293 cells after 72 hrs by MTT assay. The test is classed as cell-based. Particulars: HEK293, 72 h.
Test [3] is filed under the species Bos taurus. The test is described as follows: Inhibition of calf thymus DNA topoisomerase 1-mediated relaxation of supercoiled pBR322 DNA at 100 uM after 30 mins by agarose gel electrophoresis analysis.
The next test has as its system HCT-15. Kind of test: Cytotoxicity against human HCT15 cells after 72 hrs by MTT assay. The test is classed as functional, cell-based. Particulars: HCT-15, 72 h.
For test [4], the target named is DNA topoisomerase 2-alpha (Homo sapiens) (UniProt P11388). The test is described as follows: Inhibition of human DNA topoisomerase 2alpha-mediated relaxation of supercoiled pBR322 DNA at 20 uM after 30 mins by agarose gel electrophoretic analysis. Put shortly:
as §1

The subject of test [5] is Mycobacterium tuberculosis. The test is described as follows: Antituberculosis activity against Mycobacterium tuberculosis. In kind it is functional.
The subject of the next test is HT-1376. The test is described as follows: Cytotoxicity against human HT-1376 cells. In kind it is functional.
The target of test [6] is T1, Polyunsaturated fatty acid 5-lipoxygenase (Homo sapiens, UniProt P09917).
T1 sequence (P09917 whole entry): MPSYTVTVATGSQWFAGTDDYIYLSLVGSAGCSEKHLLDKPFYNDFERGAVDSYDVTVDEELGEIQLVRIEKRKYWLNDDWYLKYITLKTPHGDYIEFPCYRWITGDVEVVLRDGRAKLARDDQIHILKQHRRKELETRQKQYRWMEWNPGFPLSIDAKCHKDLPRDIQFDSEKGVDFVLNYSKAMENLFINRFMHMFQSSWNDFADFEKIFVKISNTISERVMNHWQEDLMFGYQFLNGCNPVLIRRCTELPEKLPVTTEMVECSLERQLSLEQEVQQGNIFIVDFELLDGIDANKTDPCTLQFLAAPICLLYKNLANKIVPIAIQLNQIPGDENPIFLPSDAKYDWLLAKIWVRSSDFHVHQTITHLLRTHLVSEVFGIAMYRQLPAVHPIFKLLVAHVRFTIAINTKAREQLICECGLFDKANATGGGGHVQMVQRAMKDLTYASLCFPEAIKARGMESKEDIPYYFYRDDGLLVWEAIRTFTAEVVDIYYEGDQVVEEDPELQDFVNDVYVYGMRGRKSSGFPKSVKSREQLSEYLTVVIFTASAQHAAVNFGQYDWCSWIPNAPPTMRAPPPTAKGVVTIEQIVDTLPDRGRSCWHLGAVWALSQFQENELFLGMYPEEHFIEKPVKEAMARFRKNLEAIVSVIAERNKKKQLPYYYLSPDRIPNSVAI
Kind of test: Inhibition of 5-lipoxygenase.

Sequence of DNA topoisomerase 2-alpha (Homo sapiens) (P11388 whole entry): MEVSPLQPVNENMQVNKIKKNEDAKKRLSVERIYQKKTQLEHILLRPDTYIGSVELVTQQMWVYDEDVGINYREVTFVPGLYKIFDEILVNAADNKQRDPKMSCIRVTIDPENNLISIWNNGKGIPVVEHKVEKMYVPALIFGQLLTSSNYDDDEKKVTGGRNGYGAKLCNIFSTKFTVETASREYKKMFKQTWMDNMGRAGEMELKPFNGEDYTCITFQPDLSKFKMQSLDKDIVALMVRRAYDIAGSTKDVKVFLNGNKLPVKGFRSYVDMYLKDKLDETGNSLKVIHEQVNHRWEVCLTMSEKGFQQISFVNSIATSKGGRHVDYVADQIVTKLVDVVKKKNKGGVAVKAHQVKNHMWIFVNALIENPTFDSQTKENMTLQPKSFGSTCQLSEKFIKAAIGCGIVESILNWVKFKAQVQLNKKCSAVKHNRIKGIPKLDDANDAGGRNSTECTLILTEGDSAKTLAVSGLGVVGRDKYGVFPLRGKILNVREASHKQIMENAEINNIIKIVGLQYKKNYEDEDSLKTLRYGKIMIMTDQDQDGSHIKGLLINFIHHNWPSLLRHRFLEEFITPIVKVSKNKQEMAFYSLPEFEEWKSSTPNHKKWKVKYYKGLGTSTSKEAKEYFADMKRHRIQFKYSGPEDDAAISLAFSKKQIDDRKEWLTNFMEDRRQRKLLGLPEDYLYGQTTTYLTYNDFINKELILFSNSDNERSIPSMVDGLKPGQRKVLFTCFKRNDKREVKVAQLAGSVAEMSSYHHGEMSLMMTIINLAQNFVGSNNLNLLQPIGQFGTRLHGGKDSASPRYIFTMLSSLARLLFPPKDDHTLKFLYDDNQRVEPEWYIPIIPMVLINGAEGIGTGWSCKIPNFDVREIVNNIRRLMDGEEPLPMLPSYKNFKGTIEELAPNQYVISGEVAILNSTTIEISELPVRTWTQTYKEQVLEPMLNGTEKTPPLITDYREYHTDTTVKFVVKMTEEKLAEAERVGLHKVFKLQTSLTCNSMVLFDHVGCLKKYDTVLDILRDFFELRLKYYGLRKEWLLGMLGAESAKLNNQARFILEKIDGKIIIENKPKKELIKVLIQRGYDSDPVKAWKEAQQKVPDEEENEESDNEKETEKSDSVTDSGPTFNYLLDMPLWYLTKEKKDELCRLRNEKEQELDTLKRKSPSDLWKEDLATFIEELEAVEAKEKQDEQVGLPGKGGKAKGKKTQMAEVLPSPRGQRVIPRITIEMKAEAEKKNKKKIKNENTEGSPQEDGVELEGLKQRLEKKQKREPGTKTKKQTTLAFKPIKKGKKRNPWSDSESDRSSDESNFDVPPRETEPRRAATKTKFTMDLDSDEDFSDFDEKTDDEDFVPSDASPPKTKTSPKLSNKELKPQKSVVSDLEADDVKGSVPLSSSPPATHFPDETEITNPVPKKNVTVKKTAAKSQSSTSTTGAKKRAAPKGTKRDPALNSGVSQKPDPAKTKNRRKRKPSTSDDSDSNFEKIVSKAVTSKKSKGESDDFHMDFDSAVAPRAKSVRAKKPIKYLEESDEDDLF

Regarding `O=C1c2c(ccc3ccccc23)-n2c1nc1ccccc1c2=O`, the pIC50 in the test on DU-145 is 4.56; with T47D, 4.50; with HEK293 it was 4.59; in the test with HCT-15 it was 4.61. Also, the inhibition was determined as 8.13% in test [1], 4.9% in the test filed under Bos taurus [2] and 47.8% in the test listed under Bos taurus [3].

As to `O=C1c2ccccc2-n2c1nc1cc3ccccc3cc1c2=O` [BENZO[K]TRYPTANTHRIN], the pIC50 in the test on DU-145 was 4.58; in the test with T47D, 4.64; in the test with HEK293, 4.50; with HCT-15, 4.59. In addition, the inhibition turned out to be 16% in test [1] and 18.8% in the test listed under Bos taurus [3].

With `O=C1c2ccc3ccccc3c2-n2c1nc1cc3ccccc3cc1c2=O`, the negative logarithm of the IC50 (pIC50) with DU-145 was 4.49; in the test with T47D it was 4.46; in the test with HEK293, 4.69; with HCT-15 it was 4.62. In addition, the inhibition in [1] is 53.5%; in test [4], 19.1%; in the test filed under Bos taurus [2] it was 3.5%; in the test filed under Bos taurus [3], 84.1%.

As for `O=C1c2c(ccc3ccccc23)-n2c1nc1cc3ccccc3cc1c2=O`, the pIC50 was 4.47 in the test on DU-145, 4.60 in the test with T47D, 4.62 in the test on HEK293 and 4.48 in the test with HCT-15. Besides, the inhibition was 71.3% in [1], 5.83% in test [4], 3.8% in the test listed under Bos taurus [2] and 39.1% in the test filed under Bos taurus [3].

Regarding `COc1cccc2c1C(=O)c1c(O)c3c(c(O)c1C2=O)C[C@@](O)(C(=O)CO)C[C@@H]3O[C@H]1C[C@H](N)[C@H](O)[C@H](C)O1` [DOXORUBICIN], the pIC50 was 5.74 with T47D, 6.00 with HEK293 and 5.75 in the test with HCT-15.

As for `CC[C@@]1(O)C(=O)OCc2c1cc1n(c2=O)Cc2cc3ccccc3nc2-1` [CAMPTOTHECIN], the negative-log IC50 (pIC50) with DU-145 was 5.03; with T47D it was 5.04; with HEK293, 5.10; with HCT-15 it was 5.00. In addition, the values for the inhibition in the test filed under Bos taurus [2] and in the test listed under Bos taurus [3] were 26.3% and 63.1%, respectively.

`O=C1c2cc3ccccc3cc2-n2c1nc1ccccc1c2=O`: the pIC50 with DU-145 is 4.75; in the test with T47D, 4.67; in the test on HEK293 it was 4.97; in the test on HCT-15, 5.21. For the same compound, the inhibition in [1] came to 75.9%; in test [4], 5.95%; in the test filed under Bos taurus [2], 5.4%; in the test listed under Bos taurus [3], 69.6%.

With `COc1cc([C@@H]2c3cc4c(cc3[C@@H](O[C@@H]3O[C@@H]5CO[C@@H](C)O[C@H]5[C@H](O)[C@H]3O)[C@H]3COC(=O)[C@H]23)OCO4)cc(OC)c1O` [ETOPOSIDE], the pIC50 in the test on DU-145 was 5.85; in the test with T47D, 5.92; in the test with HEK293 it was 6.39; in the test on HCT-15 it was 6.55.

As for `O=C1c2ccccc2-n2c1nc1ccccc1c2=O` [TRYPTANTHRIN], the minimum inhibitory concentration (MIC) in [5] is 10 µg/mL (≈ 40.3 µM). The pIC50 was 5.21 in the test on DU-145; 4.84 in the test with T47D; 5.39 in the test on HEK293; 6.82 in test [6]; 5.07 in the test on HCT-15. The inhibition in test [1] turned out to be 4.54%; in the test filed under Bos taurus [2], 4.09%; in the test filed under Bos taurus [3] it was 68.4%. The compound further had an Activity in the test with HT-1376 of 10 µM.

Turning to `O=C1c2ccc3ccccc3c2-n2c1nc1ccccc1c2=O`, the pIC50 with DU-145 was 4.67; with T47D, 4.64; in the test on HEK293, 4.65; in the test on HCT-15, 4.90. The inhibition was found to be 14% in [1], 4.1% in the test filed under Bos taurus [2] and 53.4% in the test filed under Bos taurus [3].

Consider `O=C1c2cc3ccccc3cc2-n2c1nc1cc3ccccc3cc1c2=O`, for which the pIC50 was 4.58 with DU-145, 4.59 in the test with T47D, 5.64 with HEK293 and 4.58 in the test with HCT-15. In addition, the inhibition was 12.6% in test [1], 3.6% in the test filed under Bos taurus [2] and 41.9% in the test filed under Bos taurus [3].
